# According to ChEMBL document CHEMBL3576840, “Helical Antimicrobial Sulfono-γ-AApeptides” (J Med Chem, 2015):
# Residues, ends and D or L forms follow the SMILES beside them.
# Tests used:
# Staphylococcus aureus = assay: Antimicrobial activity against methicillin-resistant Staphylococcus aureus ATCC 33592 after 16 hrs; format: functional; conditions: ATCC 33592, 16 h
# [1] = test system: Staphylococcus epidermidis; assay: Antimicrobial activity against methicillin-resistant Staphylococcus epidermidis RP62A after 16 hrs; format: functional
# Enterococcus faecalis = assay: Antimicrobial activity against Enterococcus faecalis ATCC 700802 after 16 hrs; format: functional; conditions: ATCC 700802, 16 h
# In short: (§1)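 Broth microdilution: overnight cultures were reinoculated at 1:100, grown to mid-log phase, and diluted to 1 × 10^6 CFU/mL. Cells were mixed 1:1 with serial dilutions […] and incubated 16 h at 37 °C, then read at 600 nm. MIC is the lowest concentration with no growth. Repeated multiple times, in duplicate.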
# Pseudomonas aeruginosa = assay: Antimicrobial activity against Pseudomonas aeruginosa ATCC 27853 after 16 hrs; format: functional; conditions: ATCC 27853, 16 h; in short: as §1
# Escherichia = assay: Antimicrobial activity against Escherichia ATCC 25922 after 16 hrs; format: functional; conditions: ATCC 25922, 16 h; in short: as §1
# [2] = Induction of hemolysis in human RBCs incubated for 1 hr; format: cell-based, Erythrocyte; conditions: red blood cells
# In short: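 Fresh K2EDTA human RBCs were washed in PBS until the supernatant was clear and diluted to a 5% v/v suspension. This was mixed with equal volumes of compound dilutions for 1 h at 37 °C, centrifuged, and supernatant absorbance read at 360 nm. Hemolysis was normalized between PBS (0%) and 2% Triton X-100 (100%) controls. At least three repeats, in duplicate.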
# [3] = Stability in presence of 0.1 mg/ml pronase in 100 mM pH 7.8 ammonium bicarbonate buffer at 37 degC assessed as compound degradation after 18 hrs by HPLC method; format: physicochemical; conditions: pH 7.8, 18 h
# In short: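 Compound or control peptide AcVQIVYK (1 mg/mL) was incubated 18 h at 37 °C with Pronase in ammonium bicarbonate. Mixtures were dried by speed-vac at 60 °C, redissolved in water and run on analytical RP-HPLC: 5–100% acetonitrile/0.1% TFA gradient over 40 min at 1 mL/min.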
# N2a = assay: Cytotoxicity against mouse N2a cells assessed as cell viability after 36 hrs by MTT assay
smiles,measurement,setting,value
CC(C)C[C@H](N)CN(CC(=O)N[C@@H](CC(C)C)CN(CC(=O)N[C@@H](CC(C)C)CN(CC(=O)N[C@@H](CCCCN)CN(CC(=O)N[C@@H](CC(C)C)CN(CC(=O)N[C@@H](CC(C)C)CN(CC(=O)N[C@@H](CC(C)C)CN(CC(=O)N[C@@H](CCCCN)CN(CC(N)=O)S(=O)(=O)CCN)S(=O)(=O)CC(C)C)S(=O)(=O)CCN)S(=O)(=O)CC(C)C)S(=O)(=O)CCN)S(=O)(=O)CC(C)C)S(=O)(=O)CCN)S(=O)(=O)CC(C)C,MIC,Staphylococcus aureus,> 50 µg/mL
same,MIC,[1],12 µg/mL
same,MIC,Enterococcus faecalis,> 50 µg/mL
same,MIC,Pseudomonas aeruginosa,50 µg/mL
same,MIC,Escherichia,12 µg/mL
same,HC50 at 1 h,[2],> 250 µg/mL
CC[C@H](C)[C@H](NC(=O)CN)C(=O)NCC(=O)N[C@@H](CCCCN)C(=O)N[C@@H](Cc1ccccc1)C(=O)N[C@@H](CC(C)C)C(=O)N[C@@H](CCCCN)C(=O)N[C@@H](CCCCN)C(=O)N[C@@H](C)C(=O)N[C@@H](CCCCN)C(=O)N[C@@H](CCCCN)C(=O)N[C@@H](Cc1ccccc1)C(=O)NCC(=O)N[C@@H](CCCCN)C(=O)N[C@@H](C)C(=O)N[C@@H](Cc1ccccc1)C(=O)N[C@H](C(=O)N[C@@H](CCCCN)C(=O)N[C@H](C(=O)N[C@@H](CC(C)C)C(=O)N[C@@H](CCCCN)C(=O)N[C@@H](CCCCN)C(N)=O)[C@@H](C)CC)C(C)C [PEXIGANAN] (H-GIGKFLKKAKKFGKAFVKILKK-NH2),MIC,Staphylococcus aureus,16 µg/mL
same,MIC,[1],8 µg/mL
same,MIC,Enterococcus faecalis,32 µg/mL
same,MIC,Pseudomonas aeruginosa,16 µg/mL
same,MIC,Escherichia,8 µg/mL
CC[C@H](C)[C@H](NC(=O)[C@H](CCC(N)=O)NC(=O)[C@@H](NC(C)=O)C(C)C)C(=O)N[C@H](C(=O)N[C@@H](Cc1ccc(O)cc1)C(=O)N[C@@H](CCCCN)C(=O)O)C(C)C (Ac-VQIVYK-OH),Stability,[3],Unstable
NCCCC[C@@H](CN(CC(N)=O)S(=O)(=O)CCN)NC(=O)CN(C[C@H](Cc1ccccc1)NC(=O)CN(C[C@H](Cc1ccccc1)NC(=O)CN(C[C@H](Cc1ccccc1)NC(=O)CN(C[C@H](CCCCN)NC(=O)CN(C[C@@H](N)Cc1ccccc1)S(=O)(=O)Cc1ccccc1)S(=O)(=O)CCN)S(=O)(=O)Cc1ccccc1)S(=O)(=O)CCN)S(=O)(=O)Cc1ccccc1,MIC,Staphylococcus aureus,6 µg/mL
same,MIC,[1],3 µg/mL
same,MIC,Enterococcus faecalis,> 50 µg/mL
same,MIC,Pseudomonas aeruginosa,25 µg/mL
same,MIC,Escherichia,12 µg/mL
same,HC50 at 1 h,[2],> 250 µg/mL
CC(=O)N[C@@H](CC(C)C)CN(CC(=O)N[C@@H](CC(C)C)CN(CC(=O)N[C@@H](CC(C)C)CN(CC(=O)N[C@@H](CC(C)C)CN(CC(=O)N[C@@H](CC(C)C)CN(CC(=O)N[C@@H](CC(C)C)CN(CC(=O)N[C@@H](CC(C)C)CN(CC(=O)N[C@@H](CC(C)C)CN(CC(N)=O)S(=O)(=O)CCN)S(=O)(=O)CCN)S(=O)(=O)CCN)S(=O)(=O)CCN)S(=O)(=O)CCN)S(=O)(=O)CCN)S(=O)(=O)CCN)S(=O)(=O)CCN,MIC,Staphylococcus aureus,> 50 µg/mL
same,MIC,[1],> 50 µg/mL
same,MIC,Enterococcus faecalis,> 50 µg/mL
same,MIC,Pseudomonas aeruginosa,> 50 µg/mL
same,MIC,Escherichia,> 50 µg/mL
CC(=O)N[C@@H](Cc1ccccc1)CN(CC(=O)N[C@@H](Cc1ccccc1)CN(CC(=O)N[C@@H](Cc1ccccc1)CN(CC(=O)N[C@@H](Cc1ccccc1)CN(CC(=O)N[C@@H](Cc1ccccc1)CN(CC(=O)N[C@@H](Cc1ccccc1)CN(CC(=O)N[C@@H](Cc1ccccc1)CN(CC(=O)N[C@@H](Cc1ccccc1)CN(CC(N)=O)S(=O)(=O)CCN)S(=O)(=O)CCN)S(=O)(=O)CCN)S(=O)(=O)CCN)S(=O)(=O)CCN)S(=O)(=O)CCN)S(=O)(=O)CCN)S(=O)(=O)CCN,MIC,Staphylococcus aureus,25 µg/mL
same,MIC,[1],6 µg/mL
same,MIC,Enterococcus faecalis,50 µg/mL
same,MIC,Pseudomonas aeruginosa,> 50 µg/mL
same,MIC,Escherichia,> 50 µg/mL
same,HC50 at 1 h,[2],> 250 µg/mL
CC(=O)N[C@@H](CC(C)C)CN(CC(=O)N[C@@H](CC(C)C)CN(CC(=O)N[C@@H](CC(C)C)CN(CC(=O)N[C@@H](CCCCN)CN(CC(=O)N[C@@H](CC(C)C)CN(CC(=O)N[C@@H](CC(C)C)CN(CC(=O)N[C@@H](CC(C)C)CN(CC(=O)N[C@@H](CCCCN)CN(CC(N)=O)S(=O)(=O)CCN)S(=O)(=O)CC(C)C)S(=O)(=O)CCN)S(=O)(=O)CC(C)C)S(=O)(=O)CCN)S(=O)(=O)CC(C)C)S(=O)(=O)CCN)S(=O)(=O)CC(C)C,MIC,Staphylococcus aureus,> 50 µg/mL
same,MIC,[1],12 µg/mL
same,MIC,Enterococcus faecalis,> 50 µg/mL
same,MIC,Pseudomonas aeruginosa,50 µg/mL
same,MIC,Escherichia,25 µg/mL
same,HC50 at 1 h,[2],> 250 µg/mL
CC(=O)N[C@@H](CCCCN)CN(CC(=O)N[C@@H](CCCCN)CN(CC(=O)N[C@@H](CCCCN)CN(CC(=O)N[C@@H](CCCCN)CN(CC(=O)N[C@@H](CCCCN)CN(CC(=O)N[C@@H](CCCCN)CN(CC(=O)N[C@@H](CCCCN)CN(CC(=O)N[C@@H](CCCCN)CN(CC(N)=O)S(=O)(=O)Cc1ccccc1)S(=O)(=O)Cc1ccccc1)S(=O)(=O)Cc1ccccc1)S(=O)(=O)Cc1ccccc1)S(=O)(=O)Cc1ccccc1)S(=O)(=O)Cc1ccccc1)S(=O)(=O)Cc1ccccc1)S(=O)(=O)Cc1ccccc1,MIC,Staphylococcus aureus,> 50 µg/mL
same,MIC,[1],> 50 µg/mL
same,MIC,Enterococcus faecalis,> 50 µg/mL
same,MIC,Pseudomonas aeruginosa,> 50 µg/mL
same,MIC,Escherichia,> 50 µg/mL
CC(=O)N[C@@H](Cc1ccccc1)CN(CC(=O)N[C@@H](Cc1ccccc1)CN(CC(=O)N[C@@H](Cc1ccccc1)CN(CC(=O)N[C@@H](CCCCN)CN(CC(=O)N[C@@H](Cc1ccccc1)CN(CC(=O)N[C@@H](Cc1ccccc1)CN(CC(=O)N[C@@H](Cc1ccccc1)CN(CC(=O)N[C@@H](CCCCN)CN(CC(N)=O)S(=O)(=O)CCN)S(=O)(=O)Cc1ccccc1)S(=O)(=O)CCN)S(=O)(=O)Cc1ccccc1)S(=O)(=O)CCN)S(=O)(=O)Cc1ccccc1)S(=O)(=O)CCN)S(=O)(=O)Cc1ccccc1,MIC,Staphylococcus aureus,4 µg/mL
same,MIC,[1],2 µg/mL
same,MIC,Enterococcus faecalis,2 µg/mL
same,MIC,Pseudomonas aeruginosa,6 µg/mL
same,MIC,Escherichia,4 µg/mL
same,HC50 at 1 h,[2],75 µg/mL
same,EC50,N2a,80 µg/mL
NCCCC[C@@H](CN(CC(N)=O)S(=O)(=O)CCN)NC(=O)CN(C[C@@H](N)Cc1ccccc1)S(=O)(=O)Cc1ccccc1,MIC,Staphylococcus aureus,> 50 µg/mL
same,MIC,[1],> 50 µg/mL
same,MIC,Enterococcus faecalis,> 50 µg/mL
same,MIC,Pseudomonas aeruginosa,> 50 µg/mL
same,MIC,Escherichia,> 50 µg/mL
CC(=O)N[C@@H](CCCCN)CN(CC(=O)N[C@@H](Cc1ccccc1)CN(CC(=O)N[C@@H](CCCCN)CN(CC(=O)N[C@@H](Cc1ccccc1)CN(CC(=O)N[C@@H](CCCCN)CN(CC(=O)N[C@@H](Cc1ccccc1)CN(CC(=O)N[C@@H](CCCCN)CN(CC(=O)N[C@@H](Cc1ccccc1)CN(CC(N)=O)S(=O)(=O)Cc1ccccc1)S(=O)(=O)CCN)S(=O)(=O)Cc1ccccc1)S(=O)(=O)Cc1ccccc1)S(=O)(=O)Cc1ccccc1)S(=O)(=O)CCN)S(=O)(=O)Cc1ccccc1)S(=O)(=O)Cc1ccccc1,MIC,Staphylococcus aureus,5 µg/mL
same,MIC,[1],2 µg/mL
same,MIC,Enterococcus faecalis,10 µg/mL
same,MIC,Pseudomonas aeruginosa,20 µg/mL
same,MIC,Escherichia,3 µg/mL
same,HC50 at 1 h,[2],80 µg/mL
CC(=O)N[C@@H](CCCCN)CN(CC(=O)N[C@@H](Cc1ccccc1)CN(CC(=O)N[C@@H](CCCCN)CN(CC(=O)N[C@@H](Cc1ccccc1)CN(CC(=O)N[C@@H](CCCCN)CN(CC(=O)N[C@@H](Cc1ccccc1)CN(CC(=O)N[C@@H](CCCCN)CN(CC(=O)N[C@@H](Cc1ccccc1)CN(CC(N)=O)S(=O)(=O)Cc1ccccc1)S(=O)(=O)CCN)S(=O)(=O)Cc1ccccc1)S(=O)(=O)CCN)S(=O)(=O)Cc1ccccc1)S(=O)(=O)CCN)S(=O)(=O)Cc1ccccc1)S(=O)(=O)CCN,MIC,Staphylococcus aureus,12 µg/mL
same,MIC,[1],4 µg/mL
same,MIC,Enterococcus faecalis,6 µg/mL
same,MIC,Pseudomonas aeruginosa,> 50 µg/mL
same,MIC,Escherichia,6 µg/mL
same,HC50 at 1 h,[2],150 µg/mL
NCCCC[C@H](N)CN(CC(=O)N[C@@H](Cc1ccccc1)CN(CC(=O)N[C@@H](CCCCN)CN(CC(=O)N[C@@H](Cc1ccccc1)CN(CC(=O)N[C@@H](CCCCN)CN(CC(=O)N[C@@H](Cc1ccccc1)CN(CC(=O)N[C@@H](CCCCN)CN(CC(=O)N[C@@H](Cc1ccccc1)CN(CC(N)=O)S(=O)(=O)Cc1ccccc1)S(=O)(=O)CCN)S(=O)(=O)Cc1ccccc1)S(=O)(=O)Cc1ccccc1)S(=O)(=O)Cc1ccccc1)S(=O)(=O)CCN)S(=O)(=O)Cc1ccccc1)S(=O)(=O)Cc1ccccc1,MIC,Staphylococcus aureus,3 µg/mL
same,MIC,[1],2 µg/mL
same,MIC,Enterococcus faecalis,10 µg/mL
same,MIC,Pseudomonas aeruginosa,15 µg/mL
same,MIC,Escherichia,3 µg/mL
same,HC50 at 1 h,[2],120 µg/mL
NCCCC[C@@H](CN(CC(N)=O)S(=O)(=O)CCN)NC(=O)CN(C[C@H](Cc1ccccc1)NC(=O)CN(C[C@H](Cc1ccccc1)NC(=O)CN(C[C@H](Cc1ccccc1)NC(=O)CN(C[C@H](CCCCN)NC(=O)CN(C[C@H](Cc1ccccc1)NC(=O)CN(C[C@@H](N)Cc1ccccc1)S(=O)(=O)CCN)S(=O)(=O)Cc1ccccc1)S(=O)(=O)CCN)S(=O)(=O)Cc1ccccc1)S(=O)(=O)CCN)S(=O)(=O)Cc1ccccc1,MIC,Staphylococcus aureus,3 µg/mL
same,MIC,[1],3 µg/mL
same,MIC,Enterococcus faecalis,> 50 µg/mL
same,MIC,Pseudomonas aeruginosa,12 µg/mL
same,MIC,Escherichia,12 µg/mL
same,HC50 at 1 h,[2],> 250 µg/mL
NCCCC[C@H](N)CN(CC(=O)N[C@@H](Cc1ccccc1)CN(CC(=O)N[C@@H](Cc1ccccc1)CN(CC(=O)N[C@@H](Cc1ccccc1)CN(CC(=O)N[C@@H](CCCCN)CN(CC(N)=O)S(=O)(=O)CCN)S(=O)(=O)Cc1ccccc1)S(=O)(=O)CCN)S(=O)(=O)Cc1ccccc1)S(=O)(=O)CCN,MIC,Staphylococcus aureus,> 50 µg/mL
same,MIC,[1],20 µg/mL
same,MIC,Enterococcus faecalis,> 50 µg/mL
same,MIC,Pseudomonas aeruginosa,> 50 µg/mL
same,MIC,Escherichia,25 µg/mL
same,HC50 at 1 h,[2],> 250 µg/mL
NCCCC[C@@H](CN(CC(N)=O)S(=O)(=O)CCN)NC(=O)CN(C[C@H](Cc1ccccc1)NC(=O)CN(C[C@H](Cc1ccccc1)NC(=O)CN(C[C@@H](N)Cc1ccccc1)S(=O)(=O)Cc1ccccc1)S(=O)(=O)CCN)S(=O)(=O)Cc1ccccc1,MIC,Staphylococcus aureus,> 50 µg/mL
same,MIC,[1],20 µg/mL
same,MIC,Enterococcus faecalis,> 50 µg/mL
same,MIC,Pseudomonas aeruginosa,> 50 µg/mL
same,MIC,Escherichia,25 µg/mL
same,HC50 at 1 h,[2],> 250 µg/mL
